Data on ten compounds can be found in ChEMBL document CHEMBL1130247, “Antirhino/enteroviral vinylacetylene benzimidazoles: a study of their activity and oral plasma levels in mice” (J Med Chem, 1997).

Data set [1] in a line: Oral plasma concentration in mice at 100 mg/kg dosage within 4-hr time frame. Format: ADME, organism-based. More on the design: route oral, dose 100 mg/kg. The following applies: mouse.
The test system of data set [2] is Coxsackievirus. As to the kind of experiment: Antiviral activity against coxsackie virus A21. In kind it is functional, organism-based. The method in brief: (§1)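 HeLa monolayers in MEM with 5% FBS and 10 mM MgSO4, infected with virus for 1–2 h at room temperature. Overlay of 1.5% agarose mixed 1:1 with 2× MEM (2% FBS) holding graded compound concentrations, diluted in DMSO from a 20 mg/mL stock. Incubated at 37 °C until DMSO-control plaques reached optimal size. Formalin-fixed, crystal violet-stained, plaques counted in duplicate wells. IC50 by Reed–Muench.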

The subject of data set [3] is Coxsackievirus. As to the kind of experiment: Antiviral activity against coxsackie virus A21M. In kind it is functional, organism-based.
Data set [4] concerns Coxsackievirus. As to the kind of experiment: Antiviral activity against coxsackie virus B3. In kind it is functional, organism-based. In outline:
as §1

For data set [5], the system named is Human rhinovirus sp. As to the kind of experiment: Antiviral activity against human rhinovirus 16. In kind it is functional, organism-based.
Data set [6] deals with Human rhinovirus sp. As to the kind of experiment: Antiviral activity against human rhinovirus 1A. Format: functional, organism-based.
Data set [7] concerns Human rhinovirus sp. As to the kind of experiment: Antiviral activity against human rhinovirus 2. In kind it is functional, organism-based.
The subject of another data set is rhinovirus B14. As to the kind of experiment: Antiviral activity against human rhinovirus 14 using plaque reduction assay in HeLa cell lines. Particulars: Rhinovirus B. Format: functional, organism-based, human rhinovirus type 14. Background: Plaque reduction counts the foci of infection that form in a cell layer.
Another data set relates to Enterovirus C. As to the kind of experiment: Antiviral activity against poliovirus 1. In kind it is functional, organism-based. In outline:
as §1

Data set [8] can be described thus: Antiviral activity against human rhinovirus 14 (HRV-14) using CPE/XTT assay in human tumor cell lines. In kind it is organism-based, human rhinovirus type 14. Particulars: read-out: TC50 (the source's name). The method in brief: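 Cytopathic-effect assay run by an earlier published method, except that surviving host cells were quantified with XTT substrate instead of crystal violet staining.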
Background: Formazan colour is commonly taken as a measure of viable cells.

The nature of data set [9]: Oral bioavailability in monkey. Format: ADME, organism-based. Particulars: primates, in vivo.
A further data set relates to HeLa. As to the kind of experiment: Antiviral activity against poliovirus 1 using PV-1 plaque reduction assay in HeLa cell lines. Format: functional, cell-based. Particulars: Homo sapiens. The method in brief:
as §1

Converted amounts (≈) assume the structure as drawn.

For orientation: Cmax means the peak of the concentration-time curve. What is called IC50 is the midpoint of a concentration-inhibition curve. The compound `C#C/C=C(\c1cccc(Cl)c1)c1ccc2nc(N)n(S(=O)(=O)C(C)C)c2c1` showed a Cmax in [1] of 18000 ng/mL. For the same compound, the half-maximal inhibitory concentration (IC50) with Coxsackievirus [2] was 0.23 µg/mL (≈ 0.575 µM); with Coxsackievirus [3] (Coxsackievirus, read-out: IC50) it was 0.18 µg/mL (≈ 0.45 µM); with Coxsackievirus [4], 0.17 µg/mL (≈ 0.425 µM); in the data set on Human rhinovirus sp. [5], 0.19 µg/mL (≈ 0.475 µM); in the data set with Human rhinovirus sp. [6], 0.13 µg/mL (≈ 0.325 µM); in the data set with Human rhinovirus sp. [7], 0.12 µg/mL (≈ 0.3 µM). The IC50 came out at 0.21 µg/mL (≈ 0.525 µM) in the data set with rhinovirus B14 and 0.15 µg/mL (≈ 0.375 µM) in the data set on Enterovirus C. Also, the CC50 in data set [8] came out at 20 µg/mL (≈ 50 µM).
With `CC(C)S(=O)(=O)n1c(N)nc2ccc(/C(=N/O)c3ccccc3)cc21` [ENVIROXIME], in data set [1], the maximum concentration (Cmax) is 890 ng/mL.
Compound `C#C/C=C(\c1ccccc1)c1ccc2nc(N)n(S(=O)(=O)C(C)C)c2c1F` showed a peak concentration (Cmax) in data set [1] of 520 ng/mL. This compound also gave a concentration for half-maximal inhibition (IC50) in the data set on rhinovirus B14 of 2.8 µg/mL (≈ 7.3 µM). Moreover, the CC50 in data set [8] worked out at 57 µg/mL (≈ 149 µM).
In data set [1], `C#C/C=C(\c1cc(F)cc(F)c1)c1ccc2nc(N)n(S(=O)(=O)C(C)C)c2c1` displayed a peak concentration (Cmax) of 18000 ng/mL. Also, the IC50 with Coxsackievirus [2] was determined as 0.19 µg/mL (≈ 0.473 µM); in the data set with Coxsackievirus [3] (Coxsackievirus, read-out: IC50), 0.23 µg/mL (≈ 0.573 µM); in the data set with Coxsackievirus [4], 0.14 µg/mL (≈ 0.349 µM); with Human rhinovirus sp. [5], 0.26 µg/mL (≈ 0.648 µM); with Human rhinovirus sp. [6], 0.12 µg/mL (≈ 0.299 µM); in the data set with Human rhinovirus sp. [7] it was 0.18 µg/mL (≈ 0.448 µM). The IC50 was 0.17 µg/mL (≈ 0.423 µM) with rhinovirus B14 and 0.12 µg/mL (≈ 0.299 µM) in the data set with Enterovirus C. In addition, the CC50 in data set [8] turned out to be 32 µg/mL (≈ 79.7 µM).
As to `CC(C)S(=O)(=O)n1c(N)nc2ccc(C(=O)c3cccc(F)c3)cc21`, in the data set with rhinovirus B14, the IC50 is 2.1 µg/mL (≈ 5.81 µM). In data set [8], the CC50 amounted to 15.9 µg/mL (≈ 44 µM).
In general, bioavailability refers to dose-corrected exposure relative to a reference, in per cent. In [1], `C#C/C=C(\c1ccccc1)c1cc2c(cc1F)nc(N)n2S(=O)(=O)C(C)C` came in with a peak concentration (Cmax) of 16000 ng/mL. This compound returned a bioavailability in [9] of 46%. Half-maximal inhibition with HeLa (IC50) was put at 1.5 µg/mL (≈ 3.91 µM). For the same compound, in data set [8], the CC50 worked out at 13 µg/mL (≈ 33.9 µM).
The compound `C#C/C=C(\c1ccc(C)cc1)c1ccc2nc(N)n(S(=O)(=O)C(C)C)c2c1` returned a Cmax in data set [1] of 610 ng/mL. This compound also registered a concentration for half-maximal inhibition (IC50) in the data set with rhinovirus B14 of 0.075 µg/mL (≈ 0.198 µM). Moreover, in [8], the CC50 came out at 5.7 µg/mL (≈ 15 µM).
Consider `CC#C/C=C(\c1cccc(F)c1)c1ccc2nc(N)n(S(=O)(=O)C(C)C)c2c1`, for which the highest level in data set [1] (Cmax) was 640 ng/mL. The IC50 in the data set with Coxsackievirus [2] is 0.33 µg/mL (≈ 0.83 µM); in the data set on Coxsackievirus [3] (Coxsackievirus, read-out: IC50), 0.36 µg/mL (≈ 0.906 µM); in the data set on Coxsackievirus [4], 0.19 µg/mL (≈ 0.478 µM); in the data set on Human rhinovirus sp. [5] it was 0.09 µg/mL (≈ 0.226 µM); in the data set with Human rhinovirus sp. [6], 0.14 µg/mL (≈ 0.352 µM); in the data set with Human rhinovirus sp. [7] it was 0.28 µg/mL (≈ 0.704 µM). Moreover, the IC50 worked out at 0.26 µg/mL (≈ 0.654 µM) in the data set with rhinovirus B14 and 0.12 µg/mL (≈ 0.302 µM) with Enterovirus C. Moreover, in data set [8], the CC50 was 3.1 µg/mL (≈ 7.8 µM).
Take `C#C/C=C(\c1ccc(F)cc1)c1ccc2nc(N)n(S(=O)(=O)C(C)C)c2c1`: the Cmax in data set [1] came out at 9200 ng/mL. Further, the bioavailability in [9] was 23%. The half-inhibitory concentration (IC50) with Coxsackievirus [2] amounted to 0.1 µg/mL (≈ 0.261 µM); with Coxsackievirus [3], 0.062 µg/mL (≈ 0.162 µM); in the data set with Coxsackievirus [4] it was 0.095 µg/mL (≈ 0.248 µM); in the data set on Human rhinovirus sp. [5], 0.098 µg/mL (≈ 0.256 µM); in the data set on Human rhinovirus sp. [6], 0.078 µg/mL (≈ 0.203 µM); in the data set with Human rhinovirus sp. [7], 0.091 µg/mL (≈ 0.237 µM). In addition, the 50% inhibitory concentration (IC50) in the data set on rhinovirus B14 stood at 0.13 µg/mL (≈ 0.339 µM); in the data set with Enterovirus C, 0.067 µg/mL (≈ 0.175 µM). Further, the CC50 in data set [8] came to 5.8 µg/mL (≈ 15.1 µM).
Consider `C#C/C=C(\c1ccccc1)c1ccc2nc(N)n(S(=O)(=O)C(C)C)c2c1`, for which the half-maximal inhibitory concentration (IC50) in the data set on Coxsackievirus [2] was determined as 0.037 µg/mL (≈ 0.101 µM); with Coxsackievirus [3] (Coxsackievirus, read-out: IC50) it was 0.089 µg/mL (≈ 0.244 µM); in the data set on Coxsackievirus [4], 0.1 µg/mL (≈ 0.274 µM); in the data set on Human rhinovirus sp. [5] it was 0.039 µg/mL (≈ 0.107 µM); in the data set on Human rhinovirus sp. [6], 0.033 µg/mL (≈ 0.0903 µM); in the data set on Human rhinovirus sp. [7], 0.065 µg/mL (≈ 0.178 µM). Further, the figures for the IC50 with rhinovirus B14 and with Enterovirus C were 0.094 µg/mL (≈ 0.257 µM) and 0.037 µg/mL (≈ 0.101 µM), respectively. The CC50 in data set [8] stood at 11 µg/mL (≈ 30.1 µM).
